According to ChEMBL document CHEMBL4689842, “EUbOPEN Chemogenomics Library wave 1” (2021):

System: U2OS
Experiment: Multiplex assay against U2OS
Type: toxicity, cell-based
Conditions: human
Summary of the method: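 At seeding, live cells were stained with Hoechst33342, BioTracker Green Microtubule Cytoskeleton Dye, MitoTracker Red and Annexin V Alexa Fluor 680. After compound addition they were imaged on a CQ1 microscope at 37°C and 5% CO2, and CellPathfinder machine-learning gating sorted them into Hoechst high-intensity objects or normal cells, with normal cells further split into healthy, pyknosed or fragmented nuclei and pyknosed cells into mitotic or apoptotic. Tubulin, mitochondrial-mass and membrane-permeability phenotypes are given as per cents of cells with healthy nuclei.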

[1] = 12 h, 1 µM, compound concentration 1 uM, replicate 1
[2] = 12 h, 1 µM, compound concentration 1 uM, replicate 2
[3] = 12 h, 10 µM, compound concentration 10 uM, replicate 1
[4] = 12 h, 10 µM, compound concentration 10 uM, replicate 2
[5] = 24 h, 1 µM, compound concentration 1 uM, replicate 1
[6] = 24 h, 1 µM, compound concentration 1 uM, replicate 2
[7] = 24 h, 10 µM, compound concentration 10 uM, replicate 1
[8] = 24 h, 10 µM, compound concentration 10 uM, replicate 2
[9] = 48 h, 1 µM, compound concentration 1 uM, replicate 1
[10] = 48 h, 1 µM, compound concentration 1 uM, replicate 2
[11] = 48 h, 10 µM, compound concentration 10 uM, replicate 1
[12] = 48 h, 10 µM, compound concentration 10 uM, replicate 2

In the case of `CNc1cc(Oc2cc(C(=O)Nc3cc(N4CCN(C)CC4)cc(C(F)(F)F)c3)ccc2C)ncn1`, the “Population Apoptotic (%)” value [1] is reported as 32%, the “Population Healthy Nuclei (%)” value [1] is reported as 59% and the “Population Hoechst High Intensity Objects (%)” value [1] is reported as 11%. For the same compound, the “Population Membrane Permeable-Phenotype (%)” value [1] was 4%, the “Population Mitochondria Different-Phenotype (%)” value [1] was 68% and the “Population Mitotic Cells (%)” value [1] was 67%. The “Population Normal (%)” value [1] was 88%, the “Population Pyknosed Nuclei (%)” value [1] was 30% and the “Population Tubulin-Different-Phenotype (%)” value [1] was 60%. For the same compound, the “Total Cell Count” value [1] was 176, the “Population Apoptotic (%)” value [2] was 54% and the “Population Fragmented Nuclei (%)” value [2] was 10%. The “Population Healthy Nuclei (%)” value [2] was 73%, the “Population Hoechst High Intensity Objects (%)” value [2] was 2% and the “Population Membrane Permeable-Phenotype (%)” value [2] was 10%. The “Population Mitochondria Different-Phenotype (%)” value [2] was 60%, the “Population Mitotic Cells (%)” value [2] was 45% and the “Population Normal (%)” value [2] was 97%. For the same compound, the “Population Pyknosed Nuclei (%)” value [2] was 16%, the “Population Tubulin-Different-Phenotype (%)” value [2] was 52% and the “Total Cell Count” value [2] was 56. For the same compound, the “Population Apoptotic (%)” value [3] was 90%, the “Population Fragmented Nuclei (%)” value [3] was 40% and the “Population Healthy Nuclei (%)” value [3] was 10%. The “Population Hoechst High Intensity Objects (%)” value [3] was 6%, the “Population Membrane Permeable-Phenotype (%)” value [3] was 100% and the “Population Mitochondria Different-Phenotype (%)” value [3] was 100%. The “Population Mitotic Cells (%)” value [3] was 9%, the “Population Normal (%)” value [3] was 93% and the “Population Pyknosed Nuclei (%)” value [3] was 48%. For the same compound, the “Population Tubulin-Different-Phenotype (%)” value [3] was 100%, the “Total Cell Count” value [3] was 116 and the “Population Apoptotic (%)” value [4] was 73%. The “Population Fragmented Nuclei (%)” value [4] was 24%, the “Population Healthy Nuclei (%)” value [4] was 13% and the “Population Hoechst High Intensity Objects (%)” value [4] was 33%. For the same compound, the “Population Membrane Permeable-Phenotype (%)” value [4] was 58%, the “Population Mitochondria Different-Phenotype (%)” value [4] was 66% and the “Population Mitotic Cells (%)” value [4] was 26%. The “Population Normal (%)” value [4] was 66%, the “Population Pyknosed Nuclei (%)” value [4] was 61% and the “Population Tubulin-Different-Phenotype (%)” value [4] was 66%. The “Total Cell Count” value [4] was 70, the “Population Apoptotic (%)” value [5] was 46% and the “Population Fragmented Nuclei (%)” value [5] was 11%. The “Population Healthy Nuclei (%)” value [5] was 64%, the “Population Hoechst High Intensity Objects (%)” value [5] was 9% and the “Population Membrane Permeable-Phenotype (%)” value [5] was 10%. The “Population Mitochondria Different-Phenotype (%)” value [5] was 64%, the “Population Mitotic Cells (%)” value [5] was 53% and the “Population Normal (%)” value [5] was 90%. For the same compound, the “Population Pyknosed Nuclei (%)” value [5] was 23%, the “Population Tubulin-Different-Phenotype (%)” value [5] was 55% and the “Total Cell Count” value [5] was 174. For the same compound, the “Population Apoptotic (%)” value [6] was 50%, the “Population Fragmented Nuclei (%)” value [6] was 16% and the “Population Healthy Nuclei (%)” value [6] was 63%. For the same compound, the “Population Hoechst High Intensity Objects (%)” value [6] was 6%, the “Population Membrane Permeable-Phenotype (%)” value [6] was 13% and the “Population Mitochondria Different-Phenotype (%)” value [6] was 68%. The “Population Mitotic Cells (%)” value [6] was 50%, the “Population Normal (%)” value [6] was 93% and the “Population Pyknosed Nuclei (%)” value [6] was 19%. For the same compound, the “Population Tubulin-Different-Phenotype (%)” value [6] was 51%, the “Total Cell Count” value [6] was 58 and the “Population Apoptotic (%)” value [7] was 93%. The “Population Fragmented Nuclei (%)” value [7] was 47%, the “Population Healthy Nuclei (%)” value [7] was 3% and the “Population Hoechst High Intensity Objects (%)” value [7] was 10%. The “Population Membrane Permeable-Phenotype (%)” value [7] was 100%, the “Population Mitochondria Different-Phenotype (%)” value [7] was 100% and the “Population Mitotic Cells (%)” value [7] was 6%. For the same compound, the “Population Normal (%)” value [7] was 89%, the “Population Pyknosed Nuclei (%)” value [7] was 48% and the “Population Tubulin-Different-Phenotype (%)” value [7] was 100%. The “Total Cell Count” value [7] was 120, the “Population Apoptotic (%)” value [8] was 76% and the “Population Fragmented Nuclei (%)” value [8] was 16%. The “Population Healthy Nuclei (%)” value [8] was 23%, the “Population Hoechst High Intensity Objects (%)” value [8] was 48% and the “Population Membrane Permeable-Phenotype (%)” value [8] was 80%. For the same compound, the “Population Mitochondria Different-Phenotype (%)” value [8] was 80%, the “Population Mitotic Cells (%)” value [8] was 23% and the “Population Normal (%)” value [8] was 51%. The “Population Pyknosed Nuclei (%)” value [8] was 60%, the “Population Tubulin-Different-Phenotype (%)” value [8] was 80% and the “Total Cell Count” value [8] was 76. The “Population Apoptotic (%)” value [9] was 54%, the “Population Fragmented Nuclei (%)” value [9] was 21% and the “Population Healthy Nuclei (%)” value [9] was 60%. For the same compound, the “Population Hoechst High Intensity Objects (%)” value [9] was 6%, the “Population Membrane Permeable-Phenotype (%)” value [9] was 11% and the “Population Mitochondria Different-Phenotype (%)” value [9] was 50%. For the same compound, the “Population Mitotic Cells (%)” value [9] was 45%, the “Population Normal (%)” value [9] was 93% and the “Population Pyknosed Nuclei (%)” value [9] was 18%. For the same compound, the “Population Tubulin-Different-Phenotype (%)” value [9] was 49%, the “Total Cell Count” value [9] was 163 and the “Population Apoptotic (%)” value [10] was 50%. For the same compound, the “Population Fragmented Nuclei (%)” value [10] was 14%, the “Population Healthy Nuclei (%)” value [10] was 70% and the “Population Hoechst High Intensity Objects (%)” value [10] was 4%. For the same compound, the “Population Membrane Permeable-Phenotype (%)” value [10] was 24%, the “Population Mitochondria Different-Phenotype (%)” value [10] was 54% and the “Population Mitotic Cells (%)” value [10] was 50%. For the same compound, the “Population Normal (%)” value [10] was 95%, the “Population Pyknosed Nuclei (%)” value [10] was 14% and the “Population Tubulin-Different-Phenotype (%)” value [10] was 50%. The “Total Cell Count” value [10] was 51, the “Population Apoptotic (%)” value [11] was 96% and the “Population Fragmented Nuclei (%)” value [11] was 52%. For the same compound, the “Population Healthy Nuclei (%)” value [11] was 2%, the “Population Hoechst High Intensity Objects (%)” value [11] was 20% and the “Population Membrane Permeable-Phenotype (%)” value [11] was 100%. The “Population Mitochondria Different-Phenotype (%)” value [11] was 100%, the “Population Mitotic Cells (%)” value [11] was 3% and the “Population Normal (%)” value [11] was 80%. For the same compound, the “Population Pyknosed Nuclei (%)” value [11] was 45%, the “Population Tubulin-Different-Phenotype (%)” value [11] was 100% and the “Total Cell Count” value [11] was 142. The “Population Apoptotic (%)” value [12] was 47%, the “Population Fragmented Nuclei (%)” value [12] was 22% and the “Population Healthy Nuclei (%)” value [12] was 45%. For the same compound, the “Population Hoechst High Intensity Objects (%)” value [12] was 50%, the “Population Membrane Permeable-Phenotype (%)” value [12] was 89% and the “Population Mitochondria Different-Phenotype (%)” value [12] was 89%. For the same compound, the “Population Mitotic Cells (%)” value [12] was 52%, the “Population Normal (%)” value [12] was 50% and the “Population Pyknosed Nuclei (%)” value [12] was 31%. For the same compound, the “Population Tubulin-Different-Phenotype (%)” value [12] was 89% and the “Total Cell Count” value [12] was 85.
